Results reported in ChEMBL document CHEMBL1131456, “Synthesis, pharmacological characterization, and quantitative structure-activity relationship analyses of 3,7,9,9-tetraalkylbispidines: derivatives with specific bradycardic activity” (J Med Chem, 1998).

How the values were obtained:
Cavia porcellus [1] = species on record: Cavia porcellus; experiment: Score value indicates selectivity versus the decrease in force of contraction; assay type: functional
Cavia porcellus [2] = species on record: Cavia porcellus; experiment: Score point for the selectivity versus additional effect FRP.; assay type: functional
Cavia porcellus [3] = species on record: Cavia porcellus; experiment: Score value indicates decrease of the sinus rate; assay type: functional
Cavia porcellus [4] = species on record: Cavia porcellus; experiment: Sum of the scores of decrease of the sinus rate and selectivity versus the decrease in force of contraction; assay type: functional
Rattus norvegicus [5] = species on record: Rattus norvegicus; experiment: Score point for the selectivity versus additional effect R&T interval.; assay type: functional
Cavia porcellus [6] = species on record: Cavia porcellus; experiment: In vitro activity in guinea pig atria as the functional refractory period (FRP), which is the shortest interval between a double stimulus causing a double contraction.
Method in brief: (§1)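 Isolated guinea pig atria in oxygenated buffer at 35 °C. Right atria beat spontaneously; left atria were paced at 2 Hz with 1 ms rectangular pulses and isometric contractions were recorded. Cumulative concentration–response curves were run with up to five concentrations. EC75/EC125 is the concentration giving a 25% decrease/increase from the predrug value, reported as the geometric mean of individual ECs.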

Rattus norvegicus [7] = experiment: In vivo activity in anesthetized rat was measured as the diastolic arterial pressure which provides information on the peripheral resistance of the cardiovascular system and selectivity regarding bradycardia; assay type: functional, Artery
Method in brief: (§2)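 Male Wistar rats (280–360 g) under urethane (1.25 g/kg ip), intubated and breathing spontaneously. Femoral arterial pressure was recorded with needle-electrode ECG, analysed every 30 s. Compound was given by continuous femoral-vein infusion at 0.1 mL/min, with concentration raised tenfold every 10 min (3 doses). ED75/ED125 is the dose giving a 25% decrease/increase from the predrug value, reported as the geometric mean of individual EDs.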

Cavia porcellus [8] = species on record: Cavia porcellus; experiment: In vitro activity in guinea pig atria was measured as rate of spontaneously beating right atrium (SR) which reflects the activity of the sinus node; assay type: functional; conditions: Cardiac atrium; method in brief: as §1
Cavia porcellus [9] = species on record: Cavia porcellus; experiment: Selectivity quotient (FRP125/SR75); assay type: functional
Method in brief: (§3)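 Atrial selectivity quotients were calculated from the guinea pig atrial EC values as F75/SR75 and FRP125/SR75.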

Rattus norvegicus [10] = species on record: Rattus norvegicus; experiment: Selectivity quotient (R&T125/HR75)
Rattus norvegicus [11] = species on record: Rattus norvegicus; experiment: Score value indicates desire effect on heart rate; assay type: functional
Rattus norvegicus [12] = experiment: In vivo activity in anesthetized rat was measured as the R alpha T-interval of the rat ECG which reflects the time from ventricular excitation to recovery; assay type: functional, Cardiac ventricle; method in brief: as §2
Rattus norvegicus [13] = species on record: Rattus norvegicus; experiment: Selectivity quotient (DAP125/HR75)
Cavia porcellus [14] = species on record: Cavia porcellus; experiment: In vitro activity in guinea pig atria was measured as the peak force of contraction (F) of a stimulated left atrium; assay type: functional; conditions: Cardiac atrium; method in brief: as §1
Rattus norvegicus [15] = species on record: Rattus norvegicus; experiment: Total score (SS)
Rattus norvegicus [16] = species on record: Rattus norvegicus; experiment: Score value indicates selectivity against the undesired effect on diastolic blood pressure; assay type: functional, Artery
Cavia porcellus [17] = species on record: Cavia porcellus; experiment: Selectivity quotient (F75/SR75); assay type: functional; method in brief: as §3
Rattus norvegicus [18] = experiment: In vivo activity in anesthetized rat was measured as heart rate which provides information on in vivo bradycardic activity; assay type: functional; method in brief: as §2
[19] = Partition coefficient (logP); assay type: physicochemical; conditions: octanol/water
Method in brief: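 Lipophilicity was measured by reversed-phase HPLC. Mobile phase was methanol/0.005 M phosphate buffer pH 4 (60/40) with 0.1% SDS and 0.1 M NaClO4, at 23.0 ± 0.5 °C, with UV detection at 205 nm.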

logP ([19]; read-out: logP)	logP [19]	Structure (SMILES)	Score (Cavia porcellus [1])	Score (Cavia porcellus [2])	Score (Cavia porcellus [3])	Score (Cavia porcellus [4])	Score (Rattus norvegicus [5])	EC125 (Cavia porcellus [6]) [µM]	ED125 (Rattus norvegicus [7]) [µM/kg]	EC75 (Cavia porcellus [8]) [µM]	Selectivity quotient (Cavia porcellus [9])	Selectivity quotient (Rattus norvegicus [10])	Score (Rattus norvegicus [11])	ED125 (Rattus norvegicus [12]) [µM/kg]	Selectivity quotient (Rattus norvegicus [13])	EC75 (Cavia porcellus [14]) [µM]	total score (SS) (Rattus norvegicus [15])	Score (Rattus norvegicus [16])	Selectivity quotient (Cavia porcellus [17])	ED75 (Rattus norvegicus [18]) [µM/kg]
3.13	–	C=CCCN1CC2CN(CCC=C)CC(C1)C2(C)C	0	3	5	5	5	1.87	>46	1.21	1.54	0.13	5	0.94	>6	> 215	4	-1	>177	7.1
4.49	–	C=CCCN1CC2CN(CCC=C)CC(C1)C21CCCCC1	0	2	6	6	5	1.14	1.5	0.4	2.85	0.12	6	0.58	0.31	75.1	2	-4	167	4.9
7.61	–	CCCCC1(CCCC)C2CN(CC3CCCCC3)CC1CN(C(C)C)C2	-5	3	5	0	5	1.45	>66	1.9	0.76	0.12	4	1.1	>7	3.65	3	-1	1.92	9.3
4.88	–	CCCCCCN1CC2CN(C)CC(C1)C2(CC)CC	–	–	–	–	5	0.84	>106	–	–	0.12	3	3	>4	17.5	2	-1	–	25
4.98	–	CCCCN1CC2CN(CC3CCCCC3)CC(C1)C2(C)C	-1	3	6	5	5	0.48	>41	0.88	0.55	0.17	5	0.96	>7	16.3	4	-1	18.5	5.7
–	9.64	CCCCCCCCCCN1CC2CN(CCCCCCCCCC)CC(C1)C2(C)C	–	–	–	–	–	85	–	–	–	–	–	–	–	105	–	–	–	–

Structure (SMILES)	logP ([19]; read-out: logP)	logP [19]	Score (Cavia porcellus [1])	Score (Cavia porcellus [2])	Score (Cavia porcellus [3])	Score (Cavia porcellus [4])	Score (Rattus norvegicus [5])	EC125 (Cavia porcellus [6]) [µM]	ED125 (Rattus norvegicus [7]) [µM/kg]	EC75 (Cavia porcellus [8]) [µM]	Selectivity quotient (Cavia porcellus [9])	Selectivity quotient (Rattus norvegicus [10])	Score (Rattus norvegicus [11])	ED125 (Rattus norvegicus [12]) [µM/kg]	Selectivity quotient (Rattus norvegicus [13])	EC75 (Cavia porcellus [14]) [µM]	total score (SS) (Rattus norvegicus [15])	Score (Rattus norvegicus [16])	Selectivity quotient (Cavia porcellus [17])	ED75 (Rattus norvegicus [18]) [µM/kg]
C=CCN1CC2CN(CC=C)CC(C1)C2(C)C	2.7	–	0	4	3	3	–	4.3	–	8.55	0.5	–	–	–	–	> 215	–	–	>25	–
CN1CC2CN(C)CC(C1)C2(C)C	1.61	–	-5	3	0	-5	–	122	–	–	1	–	–	–	–	–	–	–	1	–
